# Reference: ChEMBL document CHEMBL1129633, “Synthesis and pharmacological testing of dequalinium analogues as blockers of the apamin-sensitive Ca(2+)-activated K+ channel: variation of the length of the alkylene chain” (J Med Chem, 1996)
# Experiments:
# Rattus norvegicus [1] = species on record: Rattus norvegicus; assay: The equieffective molar ratio of the concentrations of the test compound and dequalinium that cause 50% inhibition of the after hyper polarization (AHP); assay type: functional
# Outline: (§1)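 Cultured neurons (3-10 days in culture); action potentials evoked every 5 s by depolarizing current pulses; drugs applied at known concentration in continuously flowing bath. AHP amplitude measured with and without compound for percent inhibition. Dequalinium tested on every cell; EMR = ratio of concentrations of compound and dequalinium giving 50% AHP inhibition in the same experiment. IC50 and EMR from simultaneous nonlinear least-squares Hill fits; each concentration tested on at least three neurons.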
# Rattus norvegicus [2] = species on record: Rattus norvegicus; assay: Compound was tested for its ability to inhibit the after hyperpolarization which follows the action potential in rat sympathetic neurons.; assay type: functional, organism-based; settings: Sympathetic neuron; outline: as §1
# Rattus norvegicus [3] = species on record: Rattus norvegicus; assay: The equieffective molar ratio of the concentrations of the test compound and after hyperpolarization (AHP); assay type: functional
Compound,IC50 (Rattus norvegicus [2]) [nM],EMR (Rattus norvegicus [1]),EMR (Rattus norvegicus [3])
Nc1cc[n+](CCCCCCCCCC[n+]2ccc(N)c3ccccc32)c2ccccc12,–,1.3,–
Nc1cc[n+](CCCC[n+]2ccc(N)c3ccccc32)c2ccccc12,1800,3.2,–
Nc1cc[n+](CCCCCC[n+]2ccc(N)c3ccccc32)c2ccccc12,2000,1.8,–
Nc1cc[n+](CCC[n+]2ccc(N)c3ccccc32)c2ccccc12,4500,–,8.3
Nc1cc[n+](CCCCCCCC[n+]2ccc(N)c3ccccc32)c2ccccc12,2000,2.1,–

# More lines, main results first:
IC50 (Rattus norvegicus [2]) [nM],Compound,EMR (Rattus norvegicus [1]),EMR (Rattus norvegicus [3])
1700,Nc1cc[n+](CCCCCCCCCCCC[n+]2ccc(N)c3ccccc32)c2ccccc12,1.8,–
1000,Nc1cc[n+](CCCCC[n+]2ccc(N)c3ccccc32)c2ccccc12,1,–
900,Cc1cc(N)c2ccccc2[n+]1CCCCCCCCCC[n+]1c(C)cc(N)c2ccccc21.[Cl-].[Cl-] [DEQUALINIUM CHLORIDE],–,1
